Assay results taken from ChEMBL document CHEMBL4422628, “Discovery of first-in-class thiazole-based dual FFA1/PPARδ agonists as potential anti-diabetic agents” (Eur J Med Chem, 2019).

Tests used:
[1] = target: T1, Free fatty acid receptor 1 (Homo sapiens, UniProt O14842); assay: Agonist activity at human FFA1 receptor expressed in CHO cells by Fluo 4-AM dye based FLIPR assay; assay type: cell-based
Procedure, shortened: (§1)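 hFFA1-expressing CHO cells were loaded for 1 h at 37 °C with buffer containing 2.5 μg/mL Fluo 4-AM, 0.1% fatty acid-free BSA and 2.5 mmol/L probenecid. Compounds were added and calcium flux was read on FLIPR. Activity = (A–B)/(C–B)×100%, where A is the compound response, B the vehicle response and C the 10 μM γ-linolenic acid response.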

[2] = target: T2, Peroxisome proliferator-activated receptor delta (Homo sapiens, UniProt Q03181); assay: Transactivation of GAL4-fused human PPARdelta LBD expressed in HEK293 cells after 18 hrs by luciferase reporter gene assay; assay type: cell-based
T2 sequence (Q03181 whole entry): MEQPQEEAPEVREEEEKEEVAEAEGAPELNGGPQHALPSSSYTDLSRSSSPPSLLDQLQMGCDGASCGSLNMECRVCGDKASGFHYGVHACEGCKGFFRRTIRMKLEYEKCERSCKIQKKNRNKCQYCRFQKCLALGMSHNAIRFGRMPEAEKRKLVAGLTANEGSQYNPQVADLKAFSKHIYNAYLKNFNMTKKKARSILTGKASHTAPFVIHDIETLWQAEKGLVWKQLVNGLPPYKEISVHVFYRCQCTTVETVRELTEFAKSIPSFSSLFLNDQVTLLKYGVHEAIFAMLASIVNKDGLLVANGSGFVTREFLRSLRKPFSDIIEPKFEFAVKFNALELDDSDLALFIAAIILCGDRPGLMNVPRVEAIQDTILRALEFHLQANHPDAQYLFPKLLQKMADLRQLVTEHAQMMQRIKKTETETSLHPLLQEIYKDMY

[3] = target: T1, Free fatty acid receptor 1; assay: Agonist activity at human FFA1 receptor expressed in CHO cells assessed as activity percentage at 10 uM by Fluo 4-AM dye based FLIPR assay relative to control; assay type: cell-based; procedure, shortened: as §1
[4] = target: T3, Peroxisome proliferator-activated receptor delta (Homo sapiens) (UniProt Q03181); assay: Transactivation of GAL4-fused human PPARdelta LBD expressed in HEK293 cells assessed as activity percentage at 10 uM after 18 hrs by luciferase reporter gene assay relative to control; assay type: cell-based
T3 sequence (whole entry): T2 sequence (Q03181 whole entry)
Procedure, shortened: (§2)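 HepG2 or HEK293 cells were transfected with pBIND-PPARα, -δ or -γ (GAL4 fusion). Compounds at varying concentrations were incubated for 18 h. Cells were then lysed and firefly and renilla luciferase were read by dual-luciferase assay.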

[5] = tested on: Mus musculus; assay: Antidiabetic activity in ob/ob mouse assessed as reduction in blood glucose AUC (0 to 120 mins) at 40 mg/kg, po administered as single dose pretreated for 30 mins followed by glucose-challenge by glucometric analysis relative to control; assay type: functional; parameters: scale not given: the % may be the effect or the level left
Procedure, shortened: (§3)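 Male ob/ob mice (six weeks old on arrival, acclimatized one week) were fasted 12 h and randomized (n = 6/group). Each received a single oral dose in 0.5% carboxymethyl cellulose vehicle, then 3 g/kg oral glucose 30 min later. Blood glucose was measured by glucometer at −30, 0, 15, 30, 60 and 120 min. Glucose AUC0-120min was calculated, mean ± SD.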

[6] = target: T4, Peroxisome proliferator-activated receptor alpha (Homo sapiens, UniProt Q07869); assay: Transactivation of GAL4-fused human PPARalpha LBD expressed in HEK293 cells after 18 hrs by luciferase reporter gene assay; assay type: cell-based; procedure, shortened: as §2
T4 sequence (Q07869 whole entry): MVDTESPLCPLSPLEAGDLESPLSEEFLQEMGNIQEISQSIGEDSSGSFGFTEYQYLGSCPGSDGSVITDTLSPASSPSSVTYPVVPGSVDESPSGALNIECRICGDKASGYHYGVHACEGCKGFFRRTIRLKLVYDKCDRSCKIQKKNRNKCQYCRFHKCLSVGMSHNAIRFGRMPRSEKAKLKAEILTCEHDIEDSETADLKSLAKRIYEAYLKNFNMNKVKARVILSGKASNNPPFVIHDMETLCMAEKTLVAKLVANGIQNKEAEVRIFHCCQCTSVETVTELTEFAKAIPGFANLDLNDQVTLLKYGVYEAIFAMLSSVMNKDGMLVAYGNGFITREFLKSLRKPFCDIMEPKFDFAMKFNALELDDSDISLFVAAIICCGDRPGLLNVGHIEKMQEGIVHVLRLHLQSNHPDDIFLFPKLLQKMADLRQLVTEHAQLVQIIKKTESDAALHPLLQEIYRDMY

[7] = target: T5, Peroxisome proliferator-activated receptor gamma (Homo sapiens, UniProt P37231); assay: Transactivation of GAL4-fused human PPARgamma LBD expressed in HEK293 cells after 18 hrs by luciferase reporter gene assay; assay type: cell-based; procedure, shortened: as §2
T5 sequence (P37231 whole entry): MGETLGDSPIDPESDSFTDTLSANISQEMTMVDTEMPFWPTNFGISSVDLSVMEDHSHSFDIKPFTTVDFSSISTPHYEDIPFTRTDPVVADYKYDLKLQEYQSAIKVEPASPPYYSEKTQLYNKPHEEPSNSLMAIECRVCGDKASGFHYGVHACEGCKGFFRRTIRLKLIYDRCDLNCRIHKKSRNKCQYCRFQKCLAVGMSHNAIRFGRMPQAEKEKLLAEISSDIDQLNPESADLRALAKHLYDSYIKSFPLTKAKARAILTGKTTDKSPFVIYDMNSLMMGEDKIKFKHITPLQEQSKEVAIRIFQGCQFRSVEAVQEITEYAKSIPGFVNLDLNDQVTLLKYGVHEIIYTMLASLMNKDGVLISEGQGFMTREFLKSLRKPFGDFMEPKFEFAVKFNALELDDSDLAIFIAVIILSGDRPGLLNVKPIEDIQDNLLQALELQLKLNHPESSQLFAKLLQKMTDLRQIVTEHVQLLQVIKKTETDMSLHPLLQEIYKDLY

[8] = Clearance in Sprague-Dawley rat at 3 mg/kg, po by LC-MS/MS analysis; assay type: ADME, organism-based; conditions: in vivo
[9] = Cmax in Sprague-Dawley rat at 3 mg/kg, po by LC-MS/MS analysis; assay type: ADME, organism-based; parameters: dose 3 mg/kg, route oral; conditions: in vivo
[10] = AUC (0 to 24 hrs) in Sprague-Dawley rat at 3 mg/kg, po by LC-MS/MS analysis; assay type: ADME, organism-based; parameters: dose 3 mg/kg, time < 24 hr, route oral; conditions: in vivo
[11] = Half life in Sprague-Dawley rat at 3 mg/kg, po by LC-MS/MS analysis; assay type: ADME, organism-based; conditions: in vivo
[12] = tested on: Mus musculus; assay: Antidiabetic activity in ob/ob mouse assessed as change in blood glucose AUC (0 to 120 mins) at 10 mg/kg, po administered as single dose pretreated for 30 mins followed by glucose-challenge by glucometric analysis relative to control; assay type: functional; procedure, shortened: as §3
[13] = tested on: Mus musculus; assay: Antidiabetic activity in ob/ob mouse assessed as reduction in blood glucose AUC (0 to 120 mins) at 30 mg/kg, po administered as single dose pretreated for 30 mins followed by glucose-challenge by glucometric analysis relative to control; assay type: functional; parameters: scale not given: the % may be the effect or the level left; procedure, shortened: as §3
[14] = tested on: Mus musculus; assay: Antidiabetic activity in ob/ob mouse assessed as reduction in blood glucose AUC (0 to 120 mins) at 100 mg/kg, po administered as single dose pretreated for 30 mins followed by glucose-challenge by glucometric analysis relative to control; assay type: functional; parameters: scale not given: the % may be the effect or the level left; procedure, shortened: as §3
[15] = tested on: Mus musculus; assay: Antidiabetic activity in po dosed ob/ob mouse assessed as reduction in blood glucose AUC (0 to 120 mins) administered as single dose pretreated for 30 mins followed by glucose-challenge by glucometric analysis; assay type: functional, organism-based; procedure, shortened: as §3

T1 sequence (O14842 whole entry): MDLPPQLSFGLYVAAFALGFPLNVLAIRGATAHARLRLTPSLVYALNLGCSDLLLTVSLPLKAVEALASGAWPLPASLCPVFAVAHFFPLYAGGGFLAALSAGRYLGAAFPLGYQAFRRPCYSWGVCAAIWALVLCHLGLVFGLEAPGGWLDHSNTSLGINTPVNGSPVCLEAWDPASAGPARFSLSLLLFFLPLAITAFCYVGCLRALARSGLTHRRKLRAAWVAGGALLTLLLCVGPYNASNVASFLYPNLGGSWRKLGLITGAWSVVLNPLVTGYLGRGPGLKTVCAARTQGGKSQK

O=C(O)COc1ccc(OCc2nnc(-c3ccccc3)s2)cc1F
EC50 [1]: > 10000 nM | EC50 [2]: > 10000 nM | Activity [3]: 19% | Activity [4]: 4%

Cc1nc(-c2cccc(F)c2)sc1COc1ccc(OCC(=O)O)c(F)c1
EC50 [1]: 185 nM | EC50 [2]: 780 nM

[2H]C([2H])(Cc1ccc(OCc2sc(-c3ccc(C(F)(F)F)cc3)nc2C)cc1)C(=O)O
EC50 [1]: 325 nM | EC50 [2]: 376 nM

Cc1nc(-c2ccc(C(F)(F)F)cc2)sc1COc1ccc(OCC(=O)O)c(F)c1
EC50 [1]: 149 nM | EC50 [2]: 436 nM

Cc1nc(-c2ccccc2)sc1COc1ccc2c(c1)OCC2CC(=O)O (stereo not drawn)
EC50 [1]: 102 nM | EC50 [2]: 863 nM

Cc1sc(-c2ccccc2)nc1CNc1ccc(OCC(=O)O)c(F)c1
EC50 [1]: > 10000 nM | EC50 [2]: > 10000 nM | Activity [3]: 42% | Activity [4]: 12%

Cc1cc(OCc2sc(-c3ccc(C(F)(F)F)cc3)nc2C)ccc1OCC(=O)O
EC50 [1]: > 10000 nM | EC50 [2]: 315 nM

[2H]C([2H])(Cc1ccc(OCc2sc(-c3ccccc3)nc2C)cc1)C(=O)O
EC50 [1]: 590 nM | EC50 [2]: 972 nM

Cc1nc(-c2ccccc2)sc1COc1ccc(OCC(=O)O)c(F)c1
EC50 [1]: 374 nM | EC50 [2]: 1320 nM

Cc1nc(-c2ccccc2)sc1COc1ccc(S(=O)(=O)CC(=O)O)cc1
EC50 [1]: 370 nM | EC50 [2]: > 10000 nM

COc1ccc(-c2nc(C)c(COc3ccc4c(c3)OCC4CC(=O)O)s2)cc1 (stereo not drawn)
EC50 [1]: 156 nM | EC50 [2]: 920 nM

O=C(O)COc1ccc(OCc2csc(-c3ccccc3)n2)cc1F
EC50 [1]: > 10000 nM | EC50 [2]: > 10000 nM | Activity [3]: 23% | Activity [4]: 20%

Cc1nc(-c2ccccc2)oc1COc1ccc(OCC(=O)O)c(F)c1
EC50 [1]: 1350 nM | EC50 [2]: 2660 nM

[2H]C([2H])(Cc1ccc(OCc2sc(-c3ccc(F)cc3)nc2C)cc1)C(=O)O
EC50 [1]: 251 nM | EC50 [2]: 529 nM

Cc1nc(-c2ccc(Cl)cc2)sc1COc1ccc2c(c1)OCC2CC(=O)O (stereo not drawn)
EC50 [1]: 105 nM | EC50 [2]: 264 nM

O=C(O)COc1ccc(OCc2ncc(-c3ccccc3)o2)cc1F
EC50 [1]: > 10000 nM | EC50 [2]: > 10000 nM | Activity [3]: 2% | Activity [4]: 8%

Cc1nc(-c2ccc(F)cc2)sc1COc1ccc(OCC(=O)O)c(F)c1
EC50 [1]: 112 nM | EC50 [2]: 729 nM

Cc1cc(OCc2nnc(-c3ccccc3)s2)ccc1OCC(=O)O
EC50 [1]: > 10000 nM | EC50 [2]: > 10000 nM | Activity [3]: 1% | Activity [4]: 9%

O=C(O)COc1ccc(OCc2nnc(-c3ccccc3)o2)cc1F
EC50 [1]: > 10000 nM | EC50 [2]: > 10000 nM | Activity [3]: 6% | Activity [4]: 3%

Cc1nc(-c2ccc(F)cc2)sc1COc1ccc(S(=O)(=O)CC(=O)O)cc1
EC50 [1]: 253 nM | EC50 [2]: > 10000 nM

Cc1cc(OCc2sc(-c3ccccc3)nc2C)ccc1OCC(=O)O
EC50 [1]: > 10000 nM | EC50 [2]: 1650 nM | Activity [3]: 13%

Cc1cc(OCCCS(C)(=O)=O)cc(C)c1-c1cccc(COc2ccc3c(c2)OC[C@H]3CC(=O)O)c1
Activity [5]: 15.7%

Cc1nc(-c2ccc(C(F)(F)F)cc2)sc1COc1ccc2c(c1)OCC2CC(=O)O (stereo not drawn)
EC50 [1]: 113 nM | EC50 [2]: 175 nM

Cc1ccc(-c2nc(C)c(COc3ccc4c(c3)OCC4CC(=O)O)s2)cc1 (stereo not drawn)
EC50 [1]: 94 nM | EC50 [2]: 218 nM

Cc1nc(-c2ccc(F)cc2)sc1COc1ccc2c(c1)OCC2CC(=O)O (stereo not drawn)
EC50 [1]: 79 nM | EC50 [2]: 306 nM

O=C(O)COc1ccc(OCc2nc(-c3ccccc3)cs2)cc1F
EC50 [1]: > 10000 nM | EC50 [2]: > 10000 nM | Activity [3]: 15% | Activity [4]: 11%

O=C(O)COc1ccc(OCc2ncc(-c3ccccc3)s2)cc1F
EC50 [1]: > 10000 nM | EC50 [2]: > 10000 nM | Activity [3]: 31% | Activity [4]: 23%

Cc1sc(-c2ccccc2)nc1COc1ccc(OCC(=O)O)c(F)c1
EC50 [1]: > 10000 nM | EC50 [2]: > 10000 nM | Activity [3]: 37% | Activity [4]: 31%

Cc1cccc(-c2nc(C)c(COc3ccc(OCC(=O)O)c(F)c3)s2)c1
EC50 [1]: 247 nM | EC50 [2]: 1160 nM

Cc1ccc(-c2nc(C)c(COc3ccc(OCC(=O)O)c(F)c3)s2)cc1
EC50 [1]: 156 nM | EC50 [2]: 564 nM

Cc1nc(-c2ccc(C(F)(F)F)cc2)sc1COc1ccc2c(c1)OC[C@H]2CC(=O)O
EC50 [1]: 68 nM | EC50 [2]: 102 nM | EC50 [6]: > 10000 nM | EC50 [7]: > 10000 nM | CL/F [8]: 0.279 mL/min/kg | Cmax [9]: 9450 ng/mL | AUC(0-t) at 24 h [10]: 95600 ng·h/mL | half-life [11]: 4.31 h | Activity [12]: 1.1% | Activity [13]: 6.1% | Activity [14]: 10.9% | Activity [15]: Dose-dependent effect

Cc1cc(OCc2csc(-c3ccccc3)n2)ccc1OCC(=O)O
EC50 [1]: > 10000 nM | EC50 [2]: > 10000 nM | Activity [3]: 5% | Activity [4]: 35%

Cc1cc(OCc2ncc(-c3ccccc3)o2)ccc1OCC(=O)O
EC50 [1]: > 10000 nM | EC50 [2]: > 10000 nM | Activity [3]: 2% | Activity [4]: 12%
